Measured values pooled from the literature.
Protocols differ between the studies behind these lines.
MAP2K6: Dual specificity mitogen-activated protein kinase kinase 6 (MAP2K6, Homo sapiens, UniProt P52564)

Cc1nn(C)cc1-c1nc2c(N3CCN(Cc4ccc(Cl)cc4)CC3)c(Cl)cnc2[nH]1
remaining binding (MAP2K6; binding; competition with immobilised ligand; 1 µM): 73%

COc1ncccc1-c1cnn2ccc(N3CCN(C(=O)OC(C)C)CC3)nc12
remaining binding (MAP2K6; binding; competition with immobilised ligand; 1 µM): 56%

Cn1cncc1[C@](O)(COc1ccc(C#N)cc1-c1ccc(OC(F)(F)F)cc1)c1ccc(C#N)cc1
remaining binding (MAP2K6; cell-free assay; competition with immobilised ligand; 1 µM): 76%

Nc1ncc(-c2nc(N3CCOCC3)nc(N3CCOCC3)n2)c(C(F)F)n1
remaining binding (MAP2K6; binding; competition with immobilised ligand; 10 µM): 92%

Cn1cc(-c2cccc(N3CCc4c(sc5c4CC(C)(C)C5)C3=O)c2CO)cc(Nc2ccncn2)c1=O
inhibition (Dual specificity mitogen-activated protein kinase kinase 6 (MAP2K6, Homo sapiens, UniProt P52564, S207E/T211E); enzyme activity; inhibitor; 1 µM): -4%

O=c1[nH]c2ccccc2n1C1CCN(Cc2ccc(-c3[nH]c4cc5ncnc5cc4nc3-c3ccccc3)cc2)CC1
remaining signal (MAP2K6; cell-free assay; 0.5 µM): 101%

Cn1cc(-c2cc(F)cc(N3CCn4c(cc5c4CCCC5)C3=O)c2CO)cc(Nc2ccc(N3CCN(C4COC4)CC3)cn2)c1=O
inhibition (MAP2K6; enzyme activity; inhibitor; 0.1 µM): 4%

N#CC1(c2ccccn2)CCN(Cc2cc(C(=O)O)c(=O)n3ccccc23)CC1
remaining binding (MAP2K6; cell-free assay; competition with immobilised ligand; 1 µM): 99%

CC(C)(C)c1cc(C=C(C#N)C#N)cc(Br)c1O
remaining activity (MAP2K6; enzyme activity; inhibitor; 0.5 µM): 107%
